# Tests used:
# Type in all cases: functional
# HT-29 = experiment: Antiproliferative activity against human HT-29 cells after 48 hrs by SRB assay; settings: HT-29, 48 h
# Method in brief: (§1)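 NCI60 panel in RPMI 1640 with 5% FBS and 2 mM L-glutamine. Cells were plated at 5000–40,000/well by doubling time, held 24 h, then time-zero plates were TCA-fixed. Five concentrations (10-fold or half-log dilutions of DMSO stocks) were applied for 48 h at 37 °C, 5% CO2. Cells were fixed with cold TCA (10% final adherent, 16% suspension) and stained with 0.4% SRB. Bound dye was dissolved in 10 mM Tris and read at 515 nm. GI50, TGI and LC50 were calculated per line.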
# OVCAR-3 = experiment: Cytotoxicity against human OVCAR3 cells assessed as cellular growth at 10 uM after 48 hrs by SRB assay
# Method in brief: (§2)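 NCI-60 panel lines grown in RPMI 1640 with 5% FBS and 2 mM L-glutamine. Plated at 5000–40,000 cells/well and preincubated 24 h at 37 °C, 5% CO₂, with time-zero plates fixed in TCA. Compounds, dissolved in DMSO and diluted in medium, were applied for 48 h. Cells were TCA-fixed (10% final for adherent, 16% for suspension) and stained with 0.4% SRB in 1% acetic acid. Dye was solubilised in 10 mM Tris base and read at 515 nm; growth was expressed as a percentage of untreated control.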
# MCF7 = experiment: Antitumor activity against human MCF7 cells after 48 hrs by SRB assay; settings: MCF7, 48 h; method in brief: as §1
# OVCAR-4 = experiment: Antitumor activity against human OVCAR4 cells after 48 hrs by SRB assay; settings: OVCAR-4, 48 h; method in brief: as §1
# M14 = experiment: Cytotoxicity against human M14 cells assessed as cellular growth at 10 uM after 48 hrs by SRB assay
# Method in brief: (§3)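 NCI60 single-dose screen of cells in RPMI 1640 with 5% FBS and 2 mM L-glutamine, preincubated 24 h at 37 °C, 5% CO₂. Cells were then exposed 48 h to compound added from DMSO stock. TCA-fixed, stained with 0.4% SRB in 1% acetic acid, dye solubilised in 10 mM Tris base and read at 515 nm. Growth is given as percent of untreated control.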
# SK-OV-3 [1] = experiment: Cytotoxicity against human SKOV3 cells assessed as cellular growth at 10 uM after 48 hrs by SRB assay; method in brief: as §2
# A498 = experiment: Antitumor activity against human A498 cells after 48 hrs by SRB assay; settings: A498, 48 h; method in brief: as §1
# SK-OV-3 [2] = experiment: Antitumor activity against human SKOV3 cells after 48 hrs by SRB assay; settings: SK-OV-3, 48 h
# Method in brief: (§4)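 NCI60 panel cells grown in RPMI 1640 with 5% FBS and 2 mM L-glutamine, plated at 5000–40,000 cells/well and preincubated 24 h at 37 °C, 5% CO₂. Compound was added from DMSO at five concentrations, 10-fold or 1/2 log dilutions, then incubated 48 h.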
# ACHN = experiment: Antitumor activity against human ACHN cells after 48 hrs by SRB assay; method in brief: as §1
# SF-295 = experiment: Cytotoxicity against human SF295 cells assessed as cellular growth at 10 uM after 48 hrs by SRB assay; method in brief: as §2
# A549 = experiment: Cytotoxicity against human A549 cells assessed as cellular growth at 10 uM after 48 hrs by SRB assay; method in brief: as §3
# RPMI-8226 [3] = experiment: Cytotoxicity against human RPMI8226 cells assessed as cellular growth at 10 uM after 48 hrs by SRB assay; method in brief: as §2
# MOLT-4 = experiment: Antitumor activity against human MOLT4 cells after 48 hrs by SRB assay; settings: MOLT-4, 48 h; method in brief: as §1
# RPMI-8226 [4] = experiment: Antitumor activity against human RPMI8226 cells after 48 hrs by SRB assay; settings: RPMI-8226, 48 h; method in brief: as §1
# HOP-92 = experiment: Antitumor activity against human HOP92 cells after 48 hrs by SRB assay; settings: HOP-92, 48 h; method in brief: as §1
# U-251 [5] = experiment: Cytotoxicity against human U251 cells assessed as cellular growth at 10 uM after 48 hrs by SRB assay; method in brief: as §2
# DU-145 = experiment: Cytotoxicity against human DU145 cells assessed as cellular growth at 10 uM after 48 hrs by SRB assay; method in brief: as §3
# U-251 [6] = experiment: Antitumor activity against human U251 cells after 48 hrs by SRB assay; settings: U-251, 48 h; method in brief: as §4
# BT-549 = experiment: Antitumor activity against human BT549 cells after 48 hrs by SRB assay; settings: BT-549, 48 h
# Method in brief: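 NCI60 screen: cells grown in RPMI 1640 with 5% FBS and 2 mM L-glutamine, plated at 5000–40,000 cells/well by doubling time, preincubated 24 h at 37 °C with 5% CO2. Compounds were diluted from DMSO stocks and given for 48 h, at five concentrations for dose response. A time-zero plate was TCA-fixed. Cells were TCA-fixed, stained with 0.4% SRB and read at 515 nm, with growth expressed relative to untreated controls.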
# UO-31 = experiment: Cytotoxicity against human UO31 cells assessed as cellular growth at 10 uM after 48 hrs by SRB assay; method in brief: as §2
# SK-MEL-2 = experiment: Antitumor activity against human SK-MEL-2 cells after 48 hrs by SRB assay; settings: SK-MEL-2, 48 h; method in brief: as §4
# [7] = read-out: pLC50 (the source's name) (converted)
# [8] = read-out: LC50 (the source's name)
smiles,measurement,setting,value
COc1cc(/C(=C2\O[C@@H]([C@H]3COC(C)(C)O3)[C@H]3OC(C)(C)O[C@@H]23)c2ccc3ccccc3c2)cc(OC)c1OC,LC50 (50% net cell kill),HT-29,> 100 µM
same,GI50,HT-29; read-out: GI50,6 µM
same,TGI,HT-29; read-out: TGI,> 100 µM
same,GI50,HT-29; read-out: pGI50 (converted),6.03 µM
same,CC50,HT-29; [7],> 100 µM
same,TGI,HT-29; read-out: pTGI (converted),> 100 µM
same,Activity,OVCAR-3,-6.76%
same,GI50,MCF7; read-out: GI50,3.69 µM
same,CC50,MCF7; [8],> 100 µM
same,TGI,MCF7; read-out: TGI,14.4 µM
same,GI50,MCF7; read-out: pGI50 (converted),3.63 µM
same,CC50,MCF7; [7],> 100 µM
same,TGI,MCF7; read-out: pTGI (converted),14.5 µM
same,GI50,OVCAR-4; read-out: GI50,2.82 µM
same,CC50,OVCAR-4; [8],> 100 µM
same,TGI,OVCAR-4; read-out: TGI,6.02 µM
same,GI50,OVCAR-4; read-out: pGI50 (converted),14.1 µM
same,CC50,OVCAR-4; [7],> 100 µM
same,TGI,OVCAR-4; read-out: pTGI (converted),11 µM
same,Activity,M14,62.78%
same,Activity,SK-OV-3 [1],51.39%
same,GI50,A498; read-out: GI50,17.8 µM
same,CC50,A498; [8],> 100 µM
same,TGI,A498; read-out: TGI,74.6 µM
same,GI50,A498; read-out: pGI50 (converted),4.37 µM
same,CC50,A498; [7],> 100 µM
same,TGI,A498; read-out: pTGI (converted),> 100 µM
same,GI50,SK-OV-3 [2]; read-out: GI50,4.37 µM
same,CC50,SK-OV-3 [2]; [8],> 100 µM
same,TGI,SK-OV-3 [2]; read-out: TGI,> 100 µM
same,GI50,SK-OV-3 [2]; read-out: pGI50 (converted),17.8 µM
same,CC50,SK-OV-3 [2]; [7],> 100 µM
same,TGI,SK-OV-3 [2]; read-out: pTGI (converted),> 100 µM
same,GI50,ACHN; read-out: GI50,4.39 µM
same,CC50,ACHN; [8],> 100 µM
same,TGI,ACHN; read-out: TGI,> 100 µM
same,GI50,ACHN; read-out: pGI50 (converted),4.57 µM
same,CC50,ACHN; [7],> 100 µM
same,TGI,ACHN; read-out: pTGI,> 100 µM
same,Activity,SF-295,48.59%
same,Activity,A549,-9.4%
same,Activity,RPMI-8226 [3],36.83%
same,LC50 (concentration killing 50% of cells),MOLT-4,> 100 µM
same,GI50,MOLT-4; read-out: GI50,> 100 µM
same,TGI,MOLT-4; read-out: TGI,> 100 µM
same,GI50,MOLT-4; read-out: pGI50 (converted),100 µM
same,CC50,MOLT-4; [7],> 100 µM
same,TGI,MOLT-4; read-out: pTGI,> 100 µM
same,LC50 (concentration killing 50% of starting cells),RPMI-8226 [4],> 100 µM
same,GI50,RPMI-8226 [4]; read-out: GI50,33.3 µM
same,TGI,RPMI-8226 [4]; read-out: TGI,> 100 µM
same,GI50,RPMI-8226 [4]; read-out: pGI50 (converted),33.1 µM
same,CC50,RPMI-8226 [4]; [7],> 100 µM
same,TGI,RPMI-8226 [4]; read-out: pTGI (converted),> 100 µM
same,GI50,HOP-92,2.67 µM
same,TGI,HOP-92,13.3 µM
same,CC50,HOP-92; [8],> 100 µM
same,Activity,U-251 [5],18%
same,Activity,DU-145,2.86%
same,GI50,U-251 [6],3.12 µM
same,TGI,U-251 [6],11.8 µM
same,CC50,U-251 [6]; [8],> 100 µM
same,CC50,BT-549; [8],> 100 µM
same,GI50,BT-549; read-out: pGI50 (converted),3.24 µM
same,CC50,BT-549; [7],> 100 µM
same,TGI,BT-549; read-out: pTGI (converted),8.13 µM
same,Activity,UO-31,46.81%
same,GI50,SK-MEL-2,1.53 µM
same,TGI,SK-MEL-2,4.12 µM
same,CC50,SK-MEL-2; [8],24.1 µM

# — ChEMBL document CHEMBL1828575, “Design, synthesis and antiproliferative activities of biarylolefins based on polyhydroxylated and carbohydrate scaffolds” (Eur J Med Chem, 2011)
